Measured values as given in ChEMBL document CHEMBL3596131, “Discovery of a novel trans-1,4-dioxycyclohexane GPR119 agonist series” (Bioorg Med Chem Lett, 2015).
The source made the active and inactive calls. The rule behind the calls is not given here.

Experiments:
[1] = target: T1, Glucose-dependent insulinotropic receptor (Homo sapiens, UniProt Q8TDV5); assay: Agonist activity at human GPR119 by serum shift assay
T1 sequence (Q8TDV5 whole entry): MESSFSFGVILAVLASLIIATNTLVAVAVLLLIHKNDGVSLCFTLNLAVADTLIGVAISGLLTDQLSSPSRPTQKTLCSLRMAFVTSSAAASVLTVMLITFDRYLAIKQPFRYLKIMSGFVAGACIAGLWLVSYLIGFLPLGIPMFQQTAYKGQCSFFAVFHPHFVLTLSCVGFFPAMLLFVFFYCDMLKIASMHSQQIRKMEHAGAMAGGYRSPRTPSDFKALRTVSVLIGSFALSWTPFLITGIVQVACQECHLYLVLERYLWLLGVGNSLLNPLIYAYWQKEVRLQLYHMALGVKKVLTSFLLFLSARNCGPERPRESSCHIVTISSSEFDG
Procedure, shortened: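 HTRF cAMP read-out with cells plated overnight; growth medium swapped for fetal bovine serum-containing medium. Compounds serially diluted in DMSO, then in PBS with IBMX and 0.1% BSA to 2× concentration (1% DMSO) before addition. Potency compared with and without serum.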

[2] = Half life in human liver microsomes; format: ADME
[3] = Half life in mouse liver microsomes; format: ADME
[4] = species on record: Macaca mulatta; assay: Agonist activity at monkey GPR119 by HTRF cAMP assay relative to AR231453
[5] = target: T2, Glucose-dependent insulinotropic receptor (Mus musculus) (UniProt Q7TQP3); assay: Agonist activity at mouse GPR119 by HTRF cAMP assay relative to AR231453; format: functional
T2 sequence (whole entry): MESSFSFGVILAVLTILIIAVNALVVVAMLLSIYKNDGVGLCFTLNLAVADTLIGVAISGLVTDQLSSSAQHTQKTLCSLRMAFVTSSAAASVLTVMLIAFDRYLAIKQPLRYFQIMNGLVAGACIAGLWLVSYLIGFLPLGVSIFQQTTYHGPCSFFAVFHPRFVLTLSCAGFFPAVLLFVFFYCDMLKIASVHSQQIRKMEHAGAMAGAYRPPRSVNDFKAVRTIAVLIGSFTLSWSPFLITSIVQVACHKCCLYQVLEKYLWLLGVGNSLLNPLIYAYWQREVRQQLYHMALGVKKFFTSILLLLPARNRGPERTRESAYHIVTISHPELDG

[6] = Terminal half life in Sprague-Dawley rat at 2 mg/kg, iv and po; format: ADME, organism-based; details: in vivo, read-out: beta t1/2 (converted)
Procedure, shortened: (§1)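 Male Sprague-Dawley rats; 2 mg/kg IV and 2 mg/kg PO in 20% hp-β-CD; clearance, Vss, terminal t1/2, Cmax, AUClast and oral bioavailability derived.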

[7] = AUClast in Sprague-Dawley rat at 2 mg/kg, iv and po; format: ADME, organism-based; details: in vivo; procedure, shortened: as §1
[8] = Oral bioavailability in Sprague-Dawley rat at 2 mg/kg; format: ADME, organism-based; details: in vivo; procedure, shortened: as §1
[9] = Drug uptake in Sprague-Dawley rat brain at 2 mg/kg, po measured at 2 hrs; format: ADME, organism-based; details: read-out: Drug uptake
Procedure, shortened: (§2)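 Abbreviated CNS study in male SD rats given 2 mg/kg orally in 20% hp-β-CD; brain (ng/g) and plasma (ng/mL) levels sampled at 2 h post-dose, brain/plasma ratio calculated.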

[10] = Plasma concentration in Sprague-Dawley rat at 2 mg/kg, po measured at 2 hrs; format: ADME, organism-based; procedure, shortened: as §2
[11] = Cmax in Sprague-Dawley rat at 2 mg/kg, iv and po; format: ADME, organism-based; details: in vivo; procedure, shortened: as §1
[12] = system: Mus musculus; assay: In vivo activation of GPR119 in normoglycemic 129SVE mouse assessed as increase in GIP level in plasma at 3 to 30 mg/kg, po measured after 45 mins relative to vehicle-treated control; format: functional, organism-based
Procedure, shortened: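 Normoglycemic male 129SVE mice dosed orally (3 and 30 mg/kg); plasma GIP measured 45 min after dosing versus vehicle-treated controls; AR231453 at 30 mg/kg as reference agonist.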

[13] = system: Mus musculus; assay: Antidiabetic activity in normoglycemic 129SVE mouse assessed as suppression of plasma glucose AUC at 1 to 10 mg/kg, po administered 30 mins prior to glucose challenge measured over 120 mins by OGTT relative to vehicle-treated control; format: functional
[14] = system: Rattus norvegicus; assay: Antidiabetic activity in Zucker diabetic fatty rat assessed as suppression of plasma glucose AUC at 3 mg/kg administered 60 mins prior to glucose challenge by OGTT relative to vehicle-treated control; format: functional
[15] = system: Rattus norvegicus; assay: Antidiabetic activity in Zucker diabetic fatty rat assessed as suppression of plasma glucose AUC at 10 mg/kg administered 60 mins prior to glucose challenge by OGTT relative to vehicle-treated control; format: functional
[16] = system: Rattus norvegicus; assay: Antidiabetic activity in Zucker diabetic fatty rat assessed as suppression of plasma glucose AUC administered 60 mins prior to glucose challenge by OGTT; format: functional, organism-based
[17] = system: Rattus norvegicus; assay: Antidiabetic activity in Zucker diabetic fatty rat assessed as decrease in HbA1C level at 1 mg/kg, qd administered over 4 weeks measured on day 28 post last dose relative to vehicle-treated control; format: functional; set-up: scale not given: the % may be the effect or the level left
Procedure, shortened: (§3)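 Chronic study in ZDF rats: once-daily dosing at 1, 3 or 10 mg/kg for 4 weeks, vehicle 0.5% methylcellulose; fed glucose and body weight tracked at dosing times, HbA1c measured on day 28 relative to vehicle.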

[18] = system: Rattus norvegicus; assay: Antidiabetic activity in Zucker diabetic fatty rat assessed as decrease in HbA1C level at 10 mg/kg, qd administered over 4 weeks measured on day 28 post last dose relative to vehicle-treated control; format: functional; set-up: scale not given: the % may be the effect or the level left; procedure, shortened: as §3
[19] = system: Rattus norvegicus; assay: Antidiabetic activity in Zucker diabetic fatty rat assessed as decrease in HbA1C level administered as qd over 4 weeks measured on day 28 post last dose; format: functional, organism-based; procedure, shortened: as §3
[20] = system: Rattus norvegicus; assay: Toxicity in Zucker diabetic fatty rat assessed as effect on body weight at 1 to 10 mg/kg, qd administered over 4 weeks measured during compound dosing; format: organism-based; details: in vivo, 672 h; procedure, shortened: as §3
[21] = target: Voltage-gated inwardly rectifying potassium channel KCNH2 (Homo sapiens, UniProt Q12809); assay: Inhibition of human ERG by patch clamp assay
[22] = target: Cytochrome P450 2C9 (Homo sapiens, UniProt P11712); assay: Inhibition of CYP2C9 in human liver microsomes; format: ADME
[23] = Time-dependent inhibition of CYP450 in human liver microsomes; format: ADME

Chain of Cytochrome P450 2C9 (P11712 whole entry): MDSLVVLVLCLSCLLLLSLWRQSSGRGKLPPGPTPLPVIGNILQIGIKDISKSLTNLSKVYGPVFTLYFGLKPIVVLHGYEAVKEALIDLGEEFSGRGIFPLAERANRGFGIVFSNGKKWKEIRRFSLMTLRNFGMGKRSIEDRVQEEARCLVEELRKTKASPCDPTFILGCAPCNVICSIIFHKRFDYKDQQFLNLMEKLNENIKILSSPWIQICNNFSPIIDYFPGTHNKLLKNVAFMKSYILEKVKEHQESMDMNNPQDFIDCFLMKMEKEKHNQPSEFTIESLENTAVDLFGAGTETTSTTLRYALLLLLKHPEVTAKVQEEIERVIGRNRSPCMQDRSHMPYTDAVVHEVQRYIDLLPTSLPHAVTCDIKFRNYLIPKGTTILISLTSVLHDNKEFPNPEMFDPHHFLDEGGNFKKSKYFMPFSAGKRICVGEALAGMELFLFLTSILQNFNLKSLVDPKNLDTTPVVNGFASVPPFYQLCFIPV
Chain of Voltage-gated inwardly rectifying potassium channel KCNH2 (Q12809 whole entry): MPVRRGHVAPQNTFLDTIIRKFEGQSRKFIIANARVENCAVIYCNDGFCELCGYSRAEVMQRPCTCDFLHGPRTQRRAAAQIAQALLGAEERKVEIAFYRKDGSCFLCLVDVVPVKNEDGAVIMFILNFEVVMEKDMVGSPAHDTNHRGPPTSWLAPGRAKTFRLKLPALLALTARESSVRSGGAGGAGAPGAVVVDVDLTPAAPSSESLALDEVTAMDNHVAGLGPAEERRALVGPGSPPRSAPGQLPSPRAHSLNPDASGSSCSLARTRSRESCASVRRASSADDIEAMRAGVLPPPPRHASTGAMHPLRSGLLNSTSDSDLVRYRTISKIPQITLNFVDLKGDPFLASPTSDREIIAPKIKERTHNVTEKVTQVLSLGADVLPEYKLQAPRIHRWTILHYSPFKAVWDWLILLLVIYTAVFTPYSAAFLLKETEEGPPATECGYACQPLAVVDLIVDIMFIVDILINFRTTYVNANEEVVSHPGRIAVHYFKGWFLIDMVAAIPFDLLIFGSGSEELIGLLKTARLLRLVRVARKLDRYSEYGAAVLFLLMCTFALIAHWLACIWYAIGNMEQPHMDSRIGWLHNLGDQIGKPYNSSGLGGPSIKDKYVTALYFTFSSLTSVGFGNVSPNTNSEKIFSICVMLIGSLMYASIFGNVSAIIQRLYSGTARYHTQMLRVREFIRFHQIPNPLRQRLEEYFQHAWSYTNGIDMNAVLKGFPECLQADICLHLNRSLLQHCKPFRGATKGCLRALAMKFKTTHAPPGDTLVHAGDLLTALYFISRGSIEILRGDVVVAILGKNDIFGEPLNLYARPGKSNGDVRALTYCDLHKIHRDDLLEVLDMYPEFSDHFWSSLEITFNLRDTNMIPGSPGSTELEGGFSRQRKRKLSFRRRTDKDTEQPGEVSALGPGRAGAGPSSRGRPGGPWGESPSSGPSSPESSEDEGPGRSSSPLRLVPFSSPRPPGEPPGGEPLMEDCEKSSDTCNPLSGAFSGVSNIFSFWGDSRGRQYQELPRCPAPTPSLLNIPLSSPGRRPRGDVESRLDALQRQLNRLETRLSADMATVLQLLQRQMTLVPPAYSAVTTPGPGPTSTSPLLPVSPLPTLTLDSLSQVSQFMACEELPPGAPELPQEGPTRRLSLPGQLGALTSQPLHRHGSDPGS

**Q.** Which results are given for `C[C@@H](OC(=O)N1CCC(O[C@H]2CC[C@H](Oc3cnc(S(C)(=O)=O)cn3)CC2)CC1)C(F)(F)F`?
**A.** EC50 [1]: 38 nM; half-life [2]: > 1 h; half-life [3]: > 1 h; Emax [4]: 73%; Emax [5]: 130%; half-life [6]: 6.45 h; AUC(0-t) [7]: 5210 ng·h/mL; bioavailability [8]: 100%; concentration at 2 h [9]: 820 ng/g; concentration at 2 h [10]: 841 ng/mL; Cmax [11]: 770 ng/mL; Activity [12]: Active; Activity [13]: 40%; Activity [14]: 43%; Activity [15]: 58%; Activity [16]: Dose-dependent effect; Activity [17]: 1.63%; Activity [18]: 2.58%; Activity [19]: Dose-dependent effect; Activity [20]: Non-toxic; IC50 [21]: > 30000 nM; INH [22]: 27.5 µM; TDI [23]: Not Active
